An excerpt weighted towards active compounds, which were near 2.7% of everything screened.
LYP inh 2 = LYP (human) phosphatase inhibition; 96,000 compounds, 0.21% hits; recombinant LYP catalytic domain, DiFMUP fluorescence; AID 640; inhibition, % at 2 µM; Q9Y2R2;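 active = inhibition at 2 µM at or above a set limit, the screen mean plus 3 SD, cut at about 24% in these data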
Target sequence (Q9Y2R2 whole entry, looked up, the tested form may be a part): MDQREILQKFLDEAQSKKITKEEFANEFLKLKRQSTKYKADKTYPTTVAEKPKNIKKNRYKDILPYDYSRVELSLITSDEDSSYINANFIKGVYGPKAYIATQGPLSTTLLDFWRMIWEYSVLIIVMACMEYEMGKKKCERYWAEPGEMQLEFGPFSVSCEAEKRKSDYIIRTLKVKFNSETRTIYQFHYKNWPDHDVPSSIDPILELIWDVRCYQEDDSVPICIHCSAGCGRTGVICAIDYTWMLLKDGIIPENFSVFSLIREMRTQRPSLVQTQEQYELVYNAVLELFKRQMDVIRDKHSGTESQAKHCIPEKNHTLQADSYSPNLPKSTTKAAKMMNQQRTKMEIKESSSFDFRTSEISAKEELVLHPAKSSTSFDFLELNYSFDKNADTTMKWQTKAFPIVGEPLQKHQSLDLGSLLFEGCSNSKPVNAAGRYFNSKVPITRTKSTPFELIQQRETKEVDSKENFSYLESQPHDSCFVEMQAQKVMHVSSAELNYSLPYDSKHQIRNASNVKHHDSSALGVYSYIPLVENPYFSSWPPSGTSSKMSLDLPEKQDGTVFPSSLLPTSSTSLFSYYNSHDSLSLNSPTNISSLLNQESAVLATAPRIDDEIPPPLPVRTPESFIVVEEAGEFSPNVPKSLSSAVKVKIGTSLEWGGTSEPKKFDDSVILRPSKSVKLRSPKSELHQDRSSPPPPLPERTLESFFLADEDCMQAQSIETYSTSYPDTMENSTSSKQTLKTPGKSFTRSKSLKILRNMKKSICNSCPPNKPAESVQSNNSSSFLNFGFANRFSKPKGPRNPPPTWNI
PLK1 kinase inh = blocks human PLK1 kinase activity. P53350. recombinant PLK1 kinase, TR-FRET peptide phosphorylation. inhibition, % at 10 µM. 97,000 compounds, 0.53% hits;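 active = inhibition of 50% or more in the single-concentration screen; inactive = inhibition below 50%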
Rev-RRE block = HIV Rev-RRE protein-RNA interaction inhibition; Rev peptide-RRE RNA binding, FRET; 97,000 compounds, 0.79% hits; inhibition, % at 8 µM; AID 704;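 active = inhibition above the screen-wide mean plus 3 SD, cut at about 35% in these data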
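assay system = Cy5-tagged RRE RNA duplex with fluorescein-tagged Rev peptide | incubation = 5 + 15 min at 25 °C | also added = labelled Rev peptide | measure = % inhibition of FRET ratio versus controls | benchmarks = DMSO wells as 0% and neomycin B wells as 100% inhibition | measured by = FRET fluorescence readout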
Plk1 PBD FP = blocks phosphopeptide binding to human Plk1 polo box domain | inhibition, %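 (tested at about 20 µM)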 | Plk1 PBD phosphopeptide binding, fluorescence polarization | P53350 | 97,000 compounds, 0.13% hits; in the data active = inhibition above about 34%, passing the limit was not always enough
PLAP activator = human PLAP activation | purified PLAP enzyme, luminescent substrate read-out; active compounds read high | 96,000 compounds, 1.2% hits | activation fold at 20 µM; in the data active = activation fold above about 2
PTPN22 act = activators of human LYP (PTPN22) phosphatase. Q9Y2R2. recombinant LYP, DiFMUP fluorescence; 0 = plate median, 100 = signal doubled. activation, % at 2 µM. 96,000 compounds, 0.11% hits. AID 697;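 active = activation at 2 µM above a set limit, the mean plus 5 SD, cut at about 37% in these data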
Of the large screens only hits and unclear results are named; the others gave an inactive call; [ ] = remark or other dose.

O=C(CSc1nc(-c2ccccc2)cc(C(F)(F)F)n1)NCc1ccco1	none
CC(C)(C)C(=O)Nc1cc2nn(-c3ccccc3)nc2cc1Cl	none
CCNc1ccccc(C(=O)/C=C/c2ccc3c(c2)OCO3)c1=O	Rev-RRE block 54.6
COc1ccc(C(=O)CSc2cc(C)nc3nc(C)nn23)cc1OC	none (no result: LYP inh 2, PLK1 kinase inh, Rev-RRE block, Plk1 PBD FP, PTPN22 act)
O=C(O)c1cc(-c2ccc(Cl)cc2)n[nH]1	none (no result: LYP inh 2, PLK1 kinase inh, Rev-RRE block, Plk1 PBD FP, PTPN22 act)
Cc1n[nH]c(C)c1CCCOc1ccccc1	none
Cc1ccc(NC(=O)N(Cc2ccc3c(c2)OCO3)Cc2cc3cc4c(cc3[nH]c2=O)OCCO4)cc1	none
CN1CCc2c(sc3c2C(=O)NC(c2ccco2)N3)C1 (stereo not given)	none
COc1ccc(S(=O)(=O)NCCSCc2ccccc2C)cc1Br	none
On1cnnc1-c1ccccc1	none
CCC(C)n1c(SCC(=O)Nc2cc(C)on2)nc2ccccc2c1=O (stereo not given)	none
C=CCn1c(=O)c2c3c(sc2n2c(Nc4ccc(C(=O)OCC)cc4)nnc12)CCCC3	none
Cc1cc2c(c(=O)o1)C1(C(=O)N(CC(=O)O)c3ccccc31)C(C#N)=C(N)O2 (stereo not given)	Rev-RRE block 49
CCN1C(=O)CS/C1=C(\C#N)S(=O)(=O)c1ccccc1	Rev-RRE block 37
CC(C)CCNC(=O)CN(C(=O)Cn1nnc(-c2ccccc2F)n1)c1cccc2c1CCCC2	PLAP activator 2.6
COC(=O)c1cc(OC)c(OC)cc1NC(=O)c1ccc(C)o1	PLAP activator 2.2
O=C(CN1CCCCC1)Nc1nnc(-c2ccccc2)s1	PLAP activator 2
Cc1cc(C2C(C#N)=C(N)OC3=C2C(=O)CCC3)c(C)s1 (stereo not given)	none
Cc1nn2cc(-c3ccc(N)cc3)nc2s1	none
Cn1c(SCC(=O)c2ccc3c(c2)OCCO3)nnc1C1CC1	PLK1 kinase inh 61 (no result: PLAP activator)
CCOC(=O)C1CCN(C(=O)c2sc3ncnc(N4CCC(C)CC4)c3c2C)CC1	none (no result: PLAP activator)
COc1ccc(N=NC2=C(O)CC(C)(C)CC2=O)c(OC)c1	Rev-RRE block 58.8 (no result: PLAP activator)
Cc1ccc(C(=O)/C=C/c2ccc3c(c2)OCO3)o1	PLK1 kinase inh 63.9
Cc1ccc(C(=O)/C=C/c2ccccc2)o1	Rev-RRE block 79.9
CCc1nc(SCC(=O)c2cc(C)ccc2C)n[nH]1	PLAP activator 2.3
CN1/C(=C\C=Nc2ccccc2)C(C)(C)c2ccccc21	none
Cc1cc(NC(=O)COc2cccc(C)c2C)no1	none
CC(C)C(=O)Nc1ccc(NC(=O)c2cccs2)cn1	none (no result: LYP inh 2, PLK1 kinase inh, Rev-RRE block, Plk1 PBD FP, PTPN22 act)
O=C(N1CCOCC1)N1CCC(n2nnc3cc(F)ccc32)CC1	Rev-RRE block 40
O=c1oc2ccc3ccccc3c2cc1-c1nnc(-c2ccccc2)o1	none
O=C(CSc1ncn[nH]1)N1CCN(S(=O)(=O)c2ccc(Cl)cc2)CC1	PLAP activator 2.1
NC1=NC(c2ccc(Br)cc2)n2c(nc3ccccc32)N1 (stereo not given)	PLAP activator 2.2
CN(CC(=O)NC(=O)NCc1ccco1)Cc1nc2ccccc2c(=O)[nH]1	PLAP activator 2.3 (no result: LYP inh 2, PLK1 kinase inh, Rev-RRE block, Plk1 PBD FP, PTPN22 act)
CC1=CC(c2ccc(Cl)cc2)n2nc(NC(=O)c3ccccc3)nc2N1 (stereo not given)	PLAP activator 2.3
CCOc1ccc(NS(=O)(=O)c2ccc3[nH]cc(C(=O)NCCOC)c(=O)c3c2)cc1	none (no result: PLAP activator)
O=C(CSc1ccccc1)NCc1cccnc1	none
COc1ccccc1CNC(=O)CS(=O)Cc1nc(-c2ccccc2C)oc1C (stereo not given)	none
Cc1ccc(C(=O)c2cn[nH]c2-c2ccccc2O)cc1	PLAP activator 2
Cc1ccc(NC2=NCC(=O)N2c2ccc3c(c2)OCCO3)c(C)c1	none (no result: PLAP activator)
CCOc1ccc(/C=C/[N+](=O)[O-])c2ccccc12	none
O=C(O)c1cc(-c2ccccn2)n[nH]1	PLAP activator 2.5
COc1ccc2nc(Nc3nc(CSc4nnnn4-c4ccccc4)cc(=O)[nH]3)nc(C)c2c1	PLAP activator 2.2
O=C(NCCc1ccc(Cl)cc1)C1CCN(S(=O)(=O)c2cccs2)CC1	none
O=C(Nc1nc2n(n1)C(c1ccccc1)C=C(c1ccccc1)N2)c1ccco1 (stereo not given)	Rev-RRE block 45.6, PLAP activator 2.9
COc1ccccc1-c1c(C)nn2c(C)cc(C)nc12	none (no result: LYP inh 2, PLK1 kinase inh, Rev-RRE block, Plk1 PBD FP, PTPN22 act)
COc1cccc(/C=N/NC(=O)CCc2c(C)n[nH]c2C)c1	PLAP activator 2.1
O=C(O)Cc1coc(-c2ccc(F)cc2)n1	none
CCN1CC2=C(OC(N)=C(C#N)C2c2ccccc2)/C(=C\c2ccccc2)C1 (stereo not given)	none
CCOC(=O)c1ccc(N2C(=O)c3n[nH]c(C)c3C2c2ccc(OC)cc2)cc1 (stereo not given)	PLAP activator 2.6
COC(=O)c1ccccc1NC(=O)CSc1n[nH]c(CC(C)C)n1	PLAP activator 2.4
CC1CCCCN1CCNC(=O)c1cnn2ccccc12 (stereo not given)	PLK1 kinase inh 69 (no result: LYP inh 2, PTPN22 act)
Brc1ccc(/C=C/C=N/Nc2nc3ccccc3s2)cc1	none
COc1ccccc1NC(=S)N1CCC(NC(=O)NC23CC4CC(CC(C4)C2)C3)CC1	none
O=C(Nc1ccc2nc(-c3ccccc3)[nH]c2c1)c1cccs1	none
CCCCC(C(=O)NC1CCCC1)N(Cc1ccco1)C(=O)Cn1nnc(-c2ccc(F)cc2)n1 (stereo not given)	PLAP activator 2.2
COc1ccc(C2C=C(c3ccc(Cl)cc3)Nc3nc(NC(C)=O)nn32)cc1 (stereo not given)	Rev-RRE block 77.9
Cc1ccc(-n2nnnc2SCC(=O)NNC(=O)c2ccco2)c(C)c1	PLAP activator 2
CCCCNC(=O)C1COc2ccccc2O1 (stereo not given)	none
O=c1c(O)c(-c2cccs2)oc2ccccc12	Rev-RRE block 42
COc1ccc(-c2nc3scc(-c4ccc(OC)c(OC)c4)c3c(=O)o2)cc1	none
CCCn1c2ccccc2c2nnc(SCC(=O)Nc3nnc(CC(=O)OCC)s3)nc21	none
CN(C)CCCNc1ncnc2c1cnn2-c1ccccc1	PLK1 kinase inh 67
Cc1cc(NS(=O)(=O)c2ccc(Br)s2)no1	none (no result: PLAP activator)
COc1cccc(N=Nc2c(=O)[nH]n3c(=O)cc(C)[nH]c23)c1	PLAP activator 2
CCOc1ccc2nc(NC(=O)CSc3nc4ccccc4c(=O)n3Cc3ccco3)sc2c1	none
O=C(c1nc2n(n1)C(c1ccc(Cl)cc1)C=C(c1ccccc1)N2)N1CCOCC1 (stereo not given)	Rev-RRE block 118.1[fluorescence artefact?]
CN(C)S(=O)(=O)c1cccc(N=c2scc(-c3ccc4c(c3)NC(=O)CO4)n2CC2CCCO2)c1 (stereo not given)	none
Cc1ccc(C(=O)/C=C/c2ccc(Br)cc2)o1	none
Cc1nn(-c2ccccc2)c(C)c1C(=O)OCC(=O)N1CC(=O)Nc2ccccc21	none
CCc1nnc(NC(=O)c2ccc(OC)cc2OC)s1	none
